According to publication PMC4879609 (Molecular microbiology, 2016):
Several values for one entry are separate records, joined by “and”; a condition that tells them apart may be missing. Equal entries are not always repeated. Where two headings read alike, the source gives them in different places.

Assays:
[1] = target: T1, LdIMPDH (Leishmania donovani, UniProt P21620); assay: Rate zonal centrifugation, quaternary structure of LdIMPDH; parameters: species or system L. donovani; details: saturating nucleotide, glycerol gradient
[2] = target: T2, LmGMPR (Leishmania major, UniProt Q4QEB3); assay: Fluorescence titration of nucleotide binding to full length LmGMPR; parameters: species or system L. major
T2 sequence (Q4QEB3 1-492): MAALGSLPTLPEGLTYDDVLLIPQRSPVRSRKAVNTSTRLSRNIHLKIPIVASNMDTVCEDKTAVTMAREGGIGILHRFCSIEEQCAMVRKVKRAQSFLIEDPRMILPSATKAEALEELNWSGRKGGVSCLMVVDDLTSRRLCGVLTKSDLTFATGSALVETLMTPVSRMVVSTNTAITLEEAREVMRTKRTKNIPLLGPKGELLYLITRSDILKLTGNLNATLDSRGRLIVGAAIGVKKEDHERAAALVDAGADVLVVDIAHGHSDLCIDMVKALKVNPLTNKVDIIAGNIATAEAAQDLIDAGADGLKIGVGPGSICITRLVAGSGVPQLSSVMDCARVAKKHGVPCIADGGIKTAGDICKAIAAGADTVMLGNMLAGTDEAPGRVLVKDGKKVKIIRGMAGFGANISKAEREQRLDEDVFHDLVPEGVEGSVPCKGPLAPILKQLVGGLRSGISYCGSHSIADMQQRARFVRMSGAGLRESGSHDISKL

[3] = target: LdIMPDH CBS domain (His6-impdh112-223) (Leishmania donovani, UniProt P21620); assay: Intrinsic fluorescence binding to LdIMPDH CBS domain; parameters: species or system L. donovani
[4] = target: T2, LmGMPR; assay: Rate zonal centrifugation, quaternary structure of LmGMPR; parameters: species or system L. major; details: saturating (1.0 mM) nucleotide, 5–40% glycerol gradient
How it was run: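 Recombinant LmGMPR expressed in GMPR-deficient E. coli and purified by ammonium sulfate fractionation and Cibacron blue chromatography. Spun at 34,000 rpm for 16 h at 4 °C; 50 μg bovine hemoglobin as internal standard.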

[5] = target: T1, LdIMPDH; assay: biochemical; assay type: binding
[6] = target: LmGMPR CBS domain (His6-gmpr92-222) (Leishmania major, UniProt Q4QEB3); assay: Intrinsic fluorescence binding to LmGMPR CBS domain; parameters: species or system L. major
[7] = target: T2, LmGMPR; assay: Steady-state kinetic analysis of LmGMPR; assay type: biochemical, L. major; details: for Increase in NADPH Km value: saturating concentrations of GMP
[8] = target: T1, LdIMPDH; details: read-out: inhibition constant (Ki); ref Dobie et al., 2007; cited from earlier work
[9] = target: eukaryotic IMPDH enzymes, including human and Leishmania; details: literature values; cited from earlier work
[10] = tested on: Leishmania; assay: Leishmania growth in media with defined purine source in presence of MPA; assay type: cell-based; details: media supplemented with either guanine or xanthine (Fig. S2)
[11] = target: Leishmania major guanosine 5'-monophosphate reductase (Leishmania major); assay: rate zonal centrifugation on a glycerol gradient
[12] = target: the molecule itself; assay: rate zonal centrifugation on a glycerol gradient
[13] = target: the molecule itself; assay: rate zonal centrifugation on a glycerol gradient; remark: listed apart in the source
[14] = read-out: Kd1, 26 μM LmGMPR, no NADPH, fluorescence at 335 nm
[15] = 20 μM LdIMPDH, single phase binding isotherm

## Nc1ncnc2c1ncn2[C@@H]1O[C@H](COP(=O)(O)O)[C@@H](O)[C@H]1O [AMP]
[1]
  Quaternary structure of LdIMPDH: tetrameric structure

## Nc1ncnc2c1ncn2[C@@H]1O[C@H](COP(=O)(O)OP(=O)(O)OP(=O)(O)O)[C@@H](O)[C@H]1O [ATP]
[2]; [14]
  Kd: 87 ± 24 µM
[3]; intrinsic fluorescence changes
  Kd: 148 ± 19 µM
[4]
  Quaternary structure of LmGMPR: monomeric and dimeric forms
[1]
  Quaternary structure of LdIMPDH: tetrameric structure
[5]; [15]
  Kd: 130 ± 11 µM
[6]; up to 3.0 mM
  Binding saturation: saturation binding was not attained
[7]; 1.0 mM ATP
  Decrease in Vmax value: ~ 4 fold
  Increase in GMP Ks (Km) value: 10 fold and ~ 10 fold
[7]
  Increase in NADPH Km value: ~ 2 fold

## Nc1nc2c(ncn2[C@@H]2O[C@H](COP(=O)(O)O)[C@@H](O)[C@H]2O)c(=O)[nH]1 [GMP, guanosine 5′-monophosphate]
[2]
  Kd: 20 ± 2 µM
[8]
  Ki: ~200 µM
[4]
  Quaternary structure of LmGMPR: stabilized the formation of the LmGMPR tetramer
[1]
  Quaternary structure of LdIMPDH: tetrameric structure
[5]
  Kd: 66 ± 7 µM
[6]
  Kd: 333 ± 27 µM

## Nc1nc2c(ncn2[C@@H]2O[C@H](COP(=O)(O)OP(=O)(O)OP(=O)(O)O)[C@@H](O)[C@H]2O)c(=O)[nH]1 [GTP]
[2]; [14]
  Kd: 16 ± 1 µM
[4]
  Quaternary structure of LmGMPR: stabilized the formation of the LmGMPR tetramer
[5]; [15]
  Kd: 67 ± 5 µM
[6]; single phase binding isotherm, 35 μM His6-gmpr92-222
  Kd: 188 ± 19 µM
[7]; 10 μM GTP
  Decrease in GMP Ks value: ~ 3 fold
  Increase in Vmax value: ~ 8 fold
[7]
  Increase in NADPH Km value: ~ 2 fold
[7]; steady state kinetic analysis
  Utilization as substrate by LmGMPR: not utilized as a substrate

## COc1c(C)c2c(c(O)c1C/C=C(\C)CCC(=O)O)C(=O)OC2 [MPA, mycophenolic acid]
[9]
  Ki: 4 to 20 nM
[10]
  Effect on parasite growth: refractory to MPA
[7]
  Ki: ~20 µM
  Mode of inhibition of LmGMPR: competitive inhibitor of NADPH

## [Mg+2] [Mg^2+]
[7]; added to the reaction buffer
  Effect on LmGMPR enzymatic activity: no significant affect on enzymatic activity

## NC(=O)C1=CN([C@@H]2O[C@H](COP(=O)(O)OP(=O)(O)OC[C@H]3O[C@@H](n4cnc5c(N)ncnc54)[C@H](O)[C@@H]3O)[C@@H](O)[C@H]2O)C=CC1 [NADH]
[7]; NADH up to 5.0 mM
  Use as hydride donor for reductive deamination of GMP: failed to induce the reductive deamination of GMP

## NC(=O)C1=CN([C@@H]2O[C@H](COP(=O)(O)OP(=O)(O)OC[C@H]3O[C@@H](n4cnc5c(N)ncnc54)[C@H](OP(=O)(O)O)[C@@H]3O)[C@@H](O)[C@H]2O)C=CC1 [NADPH]
[2]; absence of GMP, shift of NADPH emission λmax, excitation 340 nm, equation 3
  Kd: 27 ± 4 µM

## O=c1[nH]cnc2nc[nH]c12 [hypoxanthine]
[3]
  Binding to LdIMPDH CBS domain: no saturable binding
[5]; concentration of 2.0 mM
  Binding to LdIMPDH: no significant binding

## Leishmania major guanosine 5'-monophosphate reductase (enzyme)
[11]
  stoichiometry N: 2

B1: Leishmania donovani inosine 5'-monophosphate dehydrogenase (enzyme, UniProt P21620 1-514, looked up)
chain: MATNNANYRIKTIKDGCTAEELFRGDGLTYNDFIILPGFIDFGAADVNISGQFTKRIRLHIPIVSSPMDTITENEMAKTMALMGGVGVLHNNCTVERQVEMVKSVKAYRNGFISKPKSVPPNTPISNIIRIKEEKGISGILVTENGDPHGKLLGIVCTKDIDYVKNKDTPVSAVMTRREKMTVERAPIQLEEAMDVLNRSRYGYLPIVNENDEVVNLCSRRDAVRARDYPHSTLDKSGRLICAAATSTRPEDKRRVAALADVGVDVLVLDSSQGNTIYQIAFIKWVKSTYPHLEVVAGNVVTQDQAKNLIDAGADGIRIGMGSGSICITQEVLACGRPQGTAVYKVAQYCASRGVPCTADGGLRQVGDICKALAIGANCAMLGGMLSGTTETPGEYFFKGGVRLKVYRGMGSLEAMSQGKESGKRYLSENEAVQVAQGVSGNVVDKGSAAKLIAYVSKGLQQSAQDIGEISFDAIREKMYAGQVLFSRRSPTAQGEGGVHSLHSYEKKLFAAKM
[12]
  stoichiometry N: 4
[13]
  stoichiometry N: 2
